Source: ChEMBL document CHEMBL4371097, “Antibacterial Aromatic Polyketides Incorporating the Unusual Amino Acid Enduracididine” (J Nat Prod, 2019)
pIC50: −log10 of the molar value. Values after ≈ are worked out from the molar mass of the structure shown. Active and inactive are the calls of the source. The calls are words filed in the database; no cut-off is given here.

What was measured:
Staphylococcus aureus [1] = assay: microbe, parasite or virus in culture; details: ATCC 29213, 16 h
Candida albicans = assay: Antifungal activity against Candida albicans after 16 hrs by agar diffusion method; assay type: functional, organism-based
[2] = Growth inhibition of human PANC1 cells at 90 uM after 48 hrs by MTT assay relative to control; assay type: cell-based; details: PANC-1 cells, read-out: GI
Streptococcus pyogenes = assay: Antibacterial activity against Streptococcus pyogenes isolate 49 after 16 hrs by agar diffusion method; assay type: functional
[3] = tested on: Staphylococcus haemolyticus; assay: Antibacterial activity against multidrug-resistant Staphylococcus haemolyticus isolate 1729 after 16 hrs by agar diffusion method; assay type: functional
Staphylococcus aureus [4] = assay: Stimulation of protein synthesis in Staphylococcus aureus isolate 12ST assessed as increase in L-[3H]tryptophan incorporation preincubated for 5 mins followed by L-[3H]tryptophan addition and measured after 5 mins by liquid scintillation counting method; assay type: functional, organism-based
Procedure, shortened: (§1)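 S. aureus 12ST was grown overnight in 0.2× LB, diluted 200-fold and grown at 37 °C to OD600 0.2–0.25. 80 µL aliquots got medium or compound (added at 10× final) for 5 min at 37 °C. [5,6-3H]uridine 0.15 µCi or L-[5-3H]tryptophan 0.25 µCi was added for 5 min more. Samples were precipitated in ice-cold 5% TCA, filtered and scintillation-counted. DMSO ≤0.5% final.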

Streptococcus pneumoniae [5] = assay: Antibacterial activity against Streptococcus pneumoniae ATCC BAA1407 after 16 hrs by agar diffusion method; assay type: functional
Staphylococcus aureus [6] = assay: Inhibition of cell wall synthesis in Staphylococcus aureus isolate 12ST assessed as reduction in [3H]glucosamine hydrochloride incorporation preincubated for 5 mins followed by [3H]glucosamine hydrochloride addition and measured after 5 mins by liquid scintillation counting method; assay type: functional, organism-based
Procedure, shortened: (§2)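 S. aureus 12ST was grown overnight in 0.2× LB, diluted 200-fold, and grown at 37 °C to OD600 0.2–0.25. Aliquots were exposed to compound for 5 min at 37 °C (0.5% DMSO maximum final). Label was then added ([6-3H]thymidine 0.15 μCi/sample; D-[6-3H]glucosamine 0.4 μCi/sample) for 5 min at 37 °C. Samples were precipitated with ice-cold 5% TCA for ≥30 min, filtered, washed, and scintillation counted.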

Staphylococcus aureus [7] = assay: microbe, parasite or virus in culture; details: ATCC 6538P, 16 h
[8] = tested on: Mycolicibacterium smegmatis; assay: Antibacterial activity against Mycobacterium smegmatis after 16 hrs by agar diffusion method; assay type: functional, organism-based
Staphylococcus aureus [9] = assay: Bactericidal activity against Staphylococcus aureus ATCC 6538P at 8 times MIC up to 2 to 4 hrs by time kill assay relative to control; assay type: functional
Staphylococcus aureus [10] = assay: Bactericidal activity against Staphylococcus aureus isolate 3797 at 8 times MIC up to 2 to 4 hrs by time kill assay relative to control; assay type: functional
Staphylococcus aureus [11] = assay: Inhibition of DNA synthesis in Staphylococcus aureus isolate 12ST assessed as reduction in 5-[3H]thymidine incorporation preincubated for 5 mins followed by 5-[3H]thymidine addition and measured after 5 mins by liquid scintillation counting method; assay type: functional, organism-based
Procedure, shortened: as §2

[12] = tested on: Staphylococcus haemolyticus; assay: Antibacterial activity against Staphylococcus haemolyticus isolate 1730 after 16 hrs by agar diffusion method; assay type: functional
Cutibacterium acnes = assay: Antibacterial activity against Propionibacterium acnes ATCC 25746 after 16 hrs by agar diffusion method; assay type: functional
Bacillus subtilis = assay: Inhibition of cell wall synthesis in Bacillus subtilis BAU102 assessed as induction of beta-galactosidase activity preincubated for 120 mins followed by beta-galactosidase chromogenic substrate addition; assay type: functional, organism-based
Staphylococcus aureus [13] = assay: Antibacterial activity against multidrug-resistant Staphylococcus aureus isolate 3797 after 16 hrs by agar diffusion method; assay type: functional
HEK293 = assay: Growth inhibition of HEK293 cells after 48 hrs by MTT assay; assay type: cell-based; details: Homo sapiens, HEK293, 48 h
Enterococcus faecium [14] = assay: Antibacterial activity against Vancomycin A-inducible resistant Enterococcus faecium isolate 569 after 16 hrs by agar diffusion method; assay type: functional
[15] = tested on: Staphylococcus intermedius; assay: Antibacterial activity against Staphylococcus intermedius ATCC 29663 after 16 hrs by agar diffusion method; assay type: functional
Staphylococcus aureus [16] = assay: Bactericidal activity against Staphylococcus aureus isolate 3797 up to 8 times MIC up to 24 hrs by time kill assay; assay type: functional, organism-based
Enterococcus faecium [17] = assay: Antibacterial activity against Enterococcus faecium isolate 568 after 16 hrs by agar diffusion method; assay type: functional
Staphylococcus aureus [18] = assay: Bactericidal activity against Staphylococcus aureus ATCC 6538P up to 8 times MIC up to 24 hrs by time kill assay; assay type: functional, organism-based
Streptococcus pneumoniae [19] = assay: Antibacterial activity against Streptococcus pneumoniae isolate 44 after 16 hrs by agar diffusion method; assay type: functional
Clostridioides difficile = assay: Antibacterial activity against Clostridium difficile ATCC 17858 after 16 hrs by agar diffusion method; assay type: functional
Staphylococcus aureus [20] = assay: Inhibition of RNA synthesis in Staphylococcus aureus isolate 12ST assessed as reduction in [3H]uridine incorporation up to 60 ug/ml preincubated for 5 mins followed by [3H]uridine addition and measured after 5 mins by liquid scintillation counting method; assay type: functional, organism-based
Procedure, shortened: as §1

Staphylococcus aureus [21] = assay: Antibacterial activity against methicillin-resistant Staphylococcus aureus isolate 3864 after 16 hrs by agar diffusion method; assay type: functional

COc1c(OC)c2c(=O)c3cc(C)n(C(CC4CN(C)C(=N)N4)C(=O)O)c(=O)c3c(=O)c2c2cc3c(=O)c4cc(O)cc(O)c4c(=O)c3c(OC)c12 (stereo unspecified)
MIC (Staphylococcus aureus [1]): 0.0005 µg/mL (≈ 0.000704 µM)
Activity (Candida albicans): inactive
inhibition at 48 h, 90 µM [2]: 20%
MIC (Streptococcus pyogenes; isolate 49, 16 h): 0.5 µg/mL (≈ 0.704 µM)
MIC ([3]; isolate 1729, 16 h): 0.015 µg/mL (≈ 0.0211 µM)
Activity (Staphylococcus aureus [4]): Active
MIC (Streptococcus pneumoniae [5]; ATCC BAA1407, 16 h): 0.25 µg/mL (≈ 0.352 µM)
IC50 (Staphylococcus aureus [6]): 5 µg/mL (≈ 7.04 µM)
inhibition (Staphylococcus aureus [6]): Dose-dependent effect
MIC (Staphylococcus aureus [7]): 0.004 µg/mL (≈ 0.00563 µM)
Activity [8]: inactive
Activity (Staphylococcus aureus [9]): >99.9%
Activity (Staphylococcus aureus [10]): >99.9%
IC50 (Staphylococcus aureus [11]): 2 µg/mL (≈ 2.81 µM)
inhibition (Staphylococcus aureus [11]): Dose-dependent effect
MIC ([12]; isolate 1730, 16 h): 0.03 µg/mL (≈ 0.0422 µM)
MIC (Cutibacterium acnes; ATCC 25746, 16 h): 0.25 µg/mL (≈ 0.352 µM)
inhibition (Bacillus subtilis): Active
MIC (Staphylococcus aureus [13]; isolate 3797, 16 h): 0.03 µg/mL (≈ 0.0422 µM)
pIC50 (HEK293): 4.26
MIC (Enterococcus faecium [14]; isolate 569, 16 h): 2 µg/mL (≈ 2.81 µM)
MIC ([15]; NCTC 11048, 16 h): 0.007 µg/mL (≈ 0.00985 µM)
Activity (Staphylococcus aureus [16]): inactive
MIC (Enterococcus faecium [17]; isolate 568, 16 h): 4 µg/mL (≈ 5.63 µM)
Activity (Staphylococcus aureus [18]): inactive
MIC (Streptococcus pneumoniae [19]; isolate 44, 16 h): 0.25 µg/mL (≈ 0.352 µM)
MIC (Clostridioides difficile; ATCC 17858, 16 h): 2 µg/mL (≈ 2.81 µM)
inhibition (Staphylococcus aureus [20]): inactive
MIC (Staphylococcus aureus [21]; isolate 3864, 16 h): 0.03 µg/mL (≈ 0.0422 µM)

CN[C@H](CC(C)C)C(=O)N[C@H]1C(=O)N[C@@H](CC(N)=O)C(=O)N[C@H]2C(=O)N[C@H]3C(=O)N[C@H](C(=O)N[C@H](C(=O)O)c4cc(O)cc(O)c4-c4cc3ccc4O)[C@H](O)c3ccc(c(Cl)c3)Oc3cc2cc(c3O[C@@H]2O[C@H](CO)[C@@H](O)[C@H](O)[C@H]2O[C@H]2C[C@](C)(N)[C@H](O)[C@H](C)O2)Oc2ccc(cc2Cl)[C@H]1O [VANCOMYCIN]
MIC (Streptococcus pyogenes; isolate 49, 16 h): 0.25 µg/mL (≈ 0.173 µM)
MIC ([3]; isolate 1729, 16 h): 2 µg/mL (≈ 1.38 µM)
MIC (Streptococcus pneumoniae [5]; ATCC BAA1407, 16 h): 0.5 µg/mL (≈ 0.345 µM)
MIC ([12]; isolate 1730, 16 h): 2 µg/mL (≈ 1.38 µM)
MIC (Cutibacterium acnes; ATCC 25746, 16 h): 0.25 µg/mL (≈ 0.173 µM)
MIC (Staphylococcus aureus [13]; isolate 3797, 16 h): 8 µg/mL (≈ 5.52 µM)
MIC (Enterococcus faecium [14]; isolate 569, 16 h): > 128 µg/mL
MIC ([15]; NCTC 11048, 16 h): 1 µg/mL (≈ 0.69 µM)
MIC (Streptococcus pneumoniae [19]; isolate 44, 16 h): 0.125 µg/mL (≈ 0.0863 µM)
MIC (Clostridioides difficile; ATCC 17858, 16 h): 0.5 µg/mL (≈ 0.345 µM)

GENTAMICIN
MIC (Streptococcus pyogenes): 16 µg/mL
MIC [3]: > 128 µg/mL
MIC (Streptococcus pneumoniae [5]): 64 µg/mL
MIC [12]: > 128 µg/mL
MIC (Cutibacterium acnes): 2 µg/mL
MIC (Staphylococcus aureus [13]): 64 µg/mL
MIC (Enterococcus faecium [14]): 16 µg/mL
MIC ([15]; NCTC 11048): < 0.125 µg/mL
MIC (Enterococcus faecium [17]): 32 µg/mL
MIC (Streptococcus pneumoniae [19]): 8 µg/mL
MIC (Clostridioides difficile): 128 µg/mL
MIC (Staphylococcus aureus [21]): > 128 µg/mL
